The values below come from PubChem BioAssay AID2152 (The Scripps Research Institute Molecular Screening Center, 2009).

The structures appear in SMILES notation. About 25 (1%) of roughly 2,300 compounds were called active. The sample holds actives, similar compounds and a random draw of the others, so the mix is not that of the screen.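 The calls were made as follows: active = mean inhibition over three replicate wells above the hit threshold derived in the earlier primary screen (cut at about 45% in these data); inactive = the rest.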

For the experiment, the system named is Hepatitis C virus core protein (core106 dimerization). As to the kind of experiment: inhibitors of HCV core protein dimerization, confirmation, biochemical, TR-FRET, triplicate (AID 2152).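 Also: 0% = DMSO wells and 100% = unlabelled core106 competitor control.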 Particulars: TR-FRET GST-/Flag-core106 dimerization, HTRF; at 5 µM; stronger effect = higher value. The procedure, abridged: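 Test system: GST- and Flag-tagged HCV core106 peptides, dimerization via antibody TR-FRET | Medium: HEPES/KF buffer, pH 7.45 | Also added: Eu(K)-anti-GST plus XL665-anti-FLAG antibodies | Times: 4 h incubation, 22.5 °C | Signal: TR-FRET, excitation 340 nm, emission 671 and 617 nm | Evaluation: Percent inhibition from emission ratio | Replication: Triplicate wells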
Background: In TR-FRET formats the signal depends on donor and acceptor labels being close together.
As to `COc1ccccc1C(=O)Nc1ccc2c(c1)CC1(C(=O)N(C)C(=O)N(C)C1=O)C1CCCN21` (stereo not given), the inhibition (as a rule, the change of the read-out against control, counted positive when it falls) is 7.78% (inactive).

For `CCN1C(=O)/C(=C/c2ccc3c(c2)CCN3CCCCl)C(=O)NC1=S`, the inhibition was 15.4% (inactive).

On to `Cc1ccccc1-n1c(CNc2ccccc2)nc2ccccc2c1=O`, for which the inhibition was -1.12% (inactive).

Regarding `Cc1ccccc1N1C(=O)/C(=C/c2ccco2)C(=O)NC1=S`, the inhibition is 66.3% (active).

For `CCOc1cccc(N2C(=O)/C(=C/c3ccco3)C(=O)NC2=S)c1`, the inhibition is 10.6% (inactive).

For `Cn1cccc1/C=C1/C(=O)NC(=S)N(Cc2ccc(F)cc2)C1=O`, the inhibition was 64.5% (active).

As to `CN1C(=O)/C(=C/c2cccn2-c2ccc3ccccc3c2)C(=O)NC1=S`, the inhibition is 9.68% (inactive).

With `COC(=O)[C@@H]1[C@@H](C(=O)OC)C2(c3ccccc3-c3ccccc32)N(c2ccc(Cl)cc2)N1C#N`, the inhibition was 8.69% (inactive).

Turning to `O=C1NC(=O)N(Cc2ccc(F)cc2)C(=O)/C1=C\c1ccc(N2CCCC2)cc1`, the inhibition was 4.49% (inactive).

As for `Cc1ccc(N2C(=O)/C(=C/c3ccc(CN(CCC#N)S(C)(=O)=O)o3)C(=O)NC2=S)cc1C`, the inhibition was -8.42% (inactive).
